This note sets out measurements from the RNAGym collection of RNA variant scans (doi:10.1101/gad.245936.114).

Fewer inactive variants are shown than the library holds.

B1: tRNA (parent)
chain: CUCUCGGUAGCCAAGUUGGUUUAAGGCGCAAGACUUUAAUUUAUCACUACGAAAUCUUGAGAUCGGGCGUUCGACUCGCCCCCGGGAGAUUUUUUCCUCGAGCAA

Variants of B1 are the subject of the data set. As to the kind of experiment: nonsense suppression (GFP-seq) (ratio to wild type); higher = more function; SUP4oc tRNA, yeast GFP reporter sort-seq. Summed up:
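Each variant's nonsense suppression (GFPSEQ) is a cell-share-weighted bin median GFP/RFP relative to the unmutated parent tRNA. Yeast with genome-integrated tRNA variants from a ~3% random-mutation library, a galactose-driven GFP ochre reporter and RFP were grown in raffinose/galactose medium with 80 mg/L adenine, then sorted into GFP/RFP bins for Illumina sequencing. Variants needed ≥100 reads and ≥30 cells.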
As to CUCUCGGUAGCCAAGGUGGUUUAAGGCGCAAGACUUUAAUUUAUCACUACGAAUUCUUGAGAGCGGGCGUUCGACUCGCCCCCGGGAGAUUUUUUCCUCGAGCAA, the nonsense suppression worked out at 0.278.

On to CUCUCGGUAGCCAAGGUGGUUUAACGCGCAAGACUUUAAUUUAUCACUACGAAAGCUUGAGAUCGGGCGUUCGACUCGCCCCCGGGAGAUUUUUUCCUCGAGCAA, for which the nonsense suppression was at most 0.026.

In the case of CUCUCGGUAGCCAAGGUGGUUUAAGGCGUAAGACUUUAAUUUAUCACUACGAAAUCUUGAGAUCGGGCGUUCGACUCGCCCCCGGGAGCUUUUUUCCUCGAGCAA, the nonsense suppression was at most 0.026.

In the case of CUCUCGGUAGCCAAGUAGGUUUAAGGCGCAAGACUUUAAUUUAUCACUACGAAAUCUUGCGAUCGGGCGUUCGACUCGCCCCCGGGAGAUUUUUUCCUCGAGCAA, the nonsense suppression was determined as 0.19.

For the variant CUCUCGGUAGCCAAGGAGGUUUAAGGCGCAAGACUUUAAUUUAUCACUACGAAAUCUUGAGAUCGGGCGUUCGACUCGCCCCCGGGAGAUUUUUUCCUCGAGCAA, the nonsense suppression was determined as 1.05.

Take CUCUCGGUAGCCAAGGCGGUUUAAGGCGCAAGACUUUAAUUUAUCACUACGAAAUCUUGAGAUCGGGCGUUCGACUCGCCCCCGGGAGAUUUUUUCCUCGAGCAA: the nonsense suppression was determined as 1.05.

Turning to CUCUCGGUAGCCAAGUAGGUUUAACGCGCAAGACUUUAAUUUAUCACUACGAAAUCUUGAGAUCGGGCGUUCGACUCGCCCCCGGGAGAUUUUUUCCUCGAGCAA, the nonsense suppression amounted to 0.068.

Regarding CUCUCGGUAGCCAAGGUGGUUUAAGGCGCCGGACUUUAAUUUAUCACUACGAAAACAUGAGAUCGGGCGUUCGACUCGCCCCCGGGAGAUUUUUUCCUCGAGCAA, the nonsense suppression was at most 0.026.

For the variant CUCUCGGUAGCCAAGGUGGUUUAAGGGGCAAGACUUUAAUUUAUCACUACGAAAUCUUGAGAUCGGGCGUUCGACUCGCCCCCGGGAGAUUUUUUCCUCGAGCAA, the nonsense suppression was at most 0.026.

On to CUCUCGGUAGCCAAGUAGGUUUCAGGCGCAAGACUUUAAUUUAUCACUACGAAAUCUUGAGAUCGGGCGUCCGACUCGCCCCCGGGAGAUUUUUUCCUCGAGCAA, for which the nonsense suppression is at most 0.026.

As to CUCUCGGUAGCCAAGGUGGUUUAAGGCGCAGGACUUUAAUUUAUCACUACGAAAUCUUGAGAUCGGGCGUUCGACUCGCCCCCGGGAGAUUUUUUCCUCGAGCAA, the nonsense suppression came to 1.15.

With CUCUCGGUAGCCAAGGUGGUUUAAGGCGCAAGACUUUAAUUUAUCACUACGAAAUCUUGAGAUCGGGCGUUCGACUCGCCCCCGUGAGAUUUUUUCCUCGAGCAA, the nonsense suppression worked out at 1.06.

As for CUCUCGGUAGCCAAGGUGGUUUAAGGCGCAAGACUUUAAUUUAUCACUACGAAAUCUUGAGAUCGGGCGUUCGACUCGCCCCCGCGAGAUUUUUUCCUCGAGCAA, the nonsense suppression amounted to 0.0285.

Take CUCUCGGUAGCCAAGUAGGUUUAAGGCGCGAGACUUUAAUUUAUCACUACGAAAUCUUGAGAUCGGGCGUUCGACUCGCCCCCGGGAGAUUUUUUCCUCGAGCAA: the nonsense suppression came to 0.369.

In the case of CUCUCGGUAGCCAAGGUGGUUUAAGGCUCAAGACGUUAAUUUAUCACUACGAAAUCUUAAGAUCGGGCGUUCGACUCGCCCCCGAGAGAUUUUUUCCUCGAGCAA, the nonsense suppression is at most 0.026.

Turning to CUCUCGGUAGCCAAGGUGGUUUAAGGCGCAAGACUUUAAUUUAUCACUACGAAAUCUUGAGAUCGGGCGUUCGACUCGCCCGCGGGAGAUUUUUUCCUCGAGCAA, the nonsense suppression was at most 0.026.

For the variant CUCUCGGUAGCCAAGGUGGUUUAAGGCGCAAGACUUUAAUUUAUCACUACGAACUCUUGAGAUCGGGCGUUCGACUCGCCUCCGGGAGAUUUUUUCCUCGAGCAA, the nonsense suppression turned out to be 0.0601.

For the variant CUCUCGGUAGCCAAGGUGGUUUAAGGCGCGAGACUUUAAUUUAUCACUACGAAAUCUUGAGAUGGGGCGUUCGACUCGCCCCCGGGAGAUUUUUUCCUCGAGCAA, the nonsense suppression is at most 0.026.

As for CUCUCGGUAGCCAAGGAGAUUUAAGGAGCAAGACUUUAAUUUAUCACUACGAAAUCUUGAGAUCGGGCGUUCGACUCGCCCCCGGGAGAUUUUUUCCUCGAGCAA, the nonsense suppression is at most 0.026.

As for CUCUCGGUAGCCAAGGUGGUUUAAGGCGCAAGACUUUAAUUUAUCACUACGAAAUCUUGAGAUCGGGCGUUCGACCCGCCCCCGGGAGAUUUUUUCCUCGAGCAA, the nonsense suppression was determined as 1.07.

As for CUCUCGGUAGCCAAGGUGGUUUAAGGCGCAAGACUUUAAUUUAUCACUACGAAAUCUUGAGAUCGGGCGAUCGACUCGCCCACGGGAGAUUUUUUCCUCGAGCAA, the nonsense suppression was at most 0.026.

With CUCUCGGUAGCCAAGUAGGUUUAAGGCGCAAGCCUUUAAUUUAUCACUACGAAAUCUUGAGAUCGGGCGUUCGACCCGAUCCCGGGAGAUUUUUUCCUCGAGCAA, the nonsense suppression was at most 0.026.

Regarding CUCUCGGUAGCCAAGGUGGUUUAACGCGCAAGACUUUAAUUUAUCACUACGAAAUCUUGAGAUCGGGCGUUCGACUCGCCCCCGGGAGAUUUUUUCCUCGAGCAA, the nonsense suppression is 0.2.

As for CUCUCGGUAGCCAAGGUGGUUUAAGGCGCAAGACUUUAAUUUAUCACUACGAAAUCUUGAGAUCGGGCGUUCGACUCGUCCCCGGGAGAUUUUUUCCUCGAGCAA, the nonsense suppression turned out to be 0.852.

For the variant CUCUCGGUAGCCAAGGUGGUUUAAGGCGCAAGACUUUAAUUUAUCACUACGAAAUAUGGCGAUCGGGCGUUCGACUCGCCCCCGGGAGAUUUUUUCCUCGAGCAA, the nonsense suppression is at most 0.026.

Turning to CUCUCGGUAGCCAAGUAGGUUUAUGGCGCAAGACUUUAAUUUAUCACUACGAAAUCUUGAGAUCGGGCGUUCGACUCGCCCCCGGGAGAUUUUUUCCUCGAGCAA, the nonsense suppression was 0.2.

On to CUCUCGGUAGCCAAGUAGGUUUACGGCGCAAGACUUUAAUUUAUCACUACGAAAUCUUGAGAUCGGGCGUUCGACUCGCCCCCGGGAGAUUUUUUCCUCGAGCAA, for which the nonsense suppression was determined as 0.902.

On to CUCUCGGUAGCCAAGUAGGUUUAGGGCGCAAGACUUUAAUUUAUCACUACGAAAUCUUGAGAUCGGGCGUUCGACUCGCCCCCGGGAGAUUUUUUCCUCGAGCAA, for which the nonsense suppression amounted to 0.0262.

As for CUCUCGGUAGCCAAGGUGGUUUAAGGCGCAAGACUUUAAUUUAUCACUACGAAAUCUUGAGAACGGGCGUUCGACUCGCCCCCGGGAGAUUUUUUCCUCGAGCAA, the nonsense suppression stood at 1.09.

Take CUCUCGGUAGCCAAGGUGGUUUAAGGCGCAAGACUUUAAUUUAUCACUACGAAAUCAUGAGAUUGUGCAUUCGACUCGCCCCCGGGAGAUUUUUUCCUCGAGCAA: the nonsense suppression was at most 0.026.

On to CUCUCGGUAGCCAAGUAGGUUUAAGGCGCAAGACUUUAAUUUAUCACUACGAAAUCUUGAGAUCGGGCGUUCGACUCGACCCCGGGAGAUUUUUUCCUCGAGCAA, for which the nonsense suppression is at most 0.026.

Regarding CUCUCGGUAGCCAAGUAGGUUUCAGGCGCAAGACUUUAAUUUAUCACUACGAAAUCUUGAGAUCGGGGGUUCGACUCGCCCCCGGGAGAUUUUUUCCUCGAGCAA, the nonsense suppression is at most 0.026.

As to CUCUCGGUAGCCAAGUAGGUUUAAGUCGCAAGACUUUAAUUUAUCACUACGAAAUCUUGAGAUCGGGCGUUCGACUCGCCCCCGGGAGUUUUUUUCCUCGAGCAA, the nonsense suppression was at most 0.026.

As for CUCUCGGUAGCCAAGGUGGUUUAAGGCGCAAGACUUUAAUUUAUCACUACGAAAUCUUGAGAUCGGGCGUUCGACGCGCCCCCGGCAGAUUUUUUCCUCGAGCAA, the nonsense suppression is at most 0.026.

With CUCUCGGUAGCCAAGUAUGUUUAAGGCGCAAGACUUUAAUUUAUCACUACGAAAUCUUGAGAUCGGGCGUUCGACUCGCCCCCGGGAGAUUUUUUCCUCGAGCAA, the nonsense suppression is at most 0.026.

Turning to CUCUCGGUAGCCAAGGUGGUGUAAGGCGCAAGACUUUAAUUUAUCACUACGAAAUCUUGAGAUCGGGCGUUCGACUCGCCCCCGGGAGAUUUUUUCCUCGAGCAA, the nonsense suppression was 1.1.

For the variant CUCUCGGUAGCCAAGGUGGUCUAAGGCGCAAGACUUUAAUUUAUCACUACGAAAUCUUGAGAUCGGGCGUUCGACUCGCCCCCGGGAGAUUUUUUCCUCGAGCAA, the nonsense suppression was 0.905.

As to CUCUCGGUAGCCAAGUAGGUUUAAGGCGCAAGACUUUAAUUUAUCACUACGAAGUCUUGAGAUCGGGCGUUCGACUCGCCCCCGUGAGAUUUUUUCCUCGAGCAA, the nonsense suppression was at most 0.026.

With CUCUCGGUAGCCAAGUAGGUUUAAGGCGCAAGAUUUUAAUUUAUCACUACGAAAUCUUGAGAUCGGGCGUUCGUCUCGCCCCCGGGAGAUUUUUUCCUCGAGCAA, the nonsense suppression was at most 0.026.

For the variant CUCUCGGUAGCCAAGGUGGUUUAAGGCGCAAGACUUUAAUUUAUCACUACGAAAUCUUGAGAUCGGGCGUUCGACUCCCCCCCGGGAGAUUUUUUCCUCGAGCAA, the nonsense suppression came to 0.113.

As for CUCUCGGUAGCCAAGGUGGUUUAAGGCGCAAGACUUUAAUUUAUCACUACGAAUUCUUGAGAUCGGGCGUUCGACUCGCCCCCGGGAGAUUUUUUCCUCGAGCAA, the nonsense suppression amounted to 1.18.

With CUCUCGGUAGCCAAGUAGGUUUAAGGCGUAAGACUUUAAUUUAUCACUACGAAAUCUUGAGAUCGGGCGUUCGACUCGCCCCCGGGAGAUUUUUUCCUCGAGCAA, the nonsense suppression is 1.15.

Turning to CUCUCGGUAGCCAAGGCGGUUUAAGGCGCAAGACUUUAAUUUAUCACUACGAAAUCUUGAGAUCGGGCGUUAGACUCGCCCCCGGGAGAUUUUUUCCUCGAGCAA, the nonsense suppression amounted to 0.27.

Take CUCUCGGUAGCCAAGUAGGUUUAAGGCGCAGGACUUUAAUUUAUCACUACGAAAUCUUGAGAUCGGGCGUUGGACACUCCCCCGGGAGAUUUUUUCCUCGAGCAA: the nonsense suppression is at most 0.026.

For the variant CUCUCGGUAGCCAAGGUGGUUUAAGGCGCAAGACUUUAAUUUAUCACUACGAAAUCUUGAGAUCGGGCGUUCGACUCGCCCCUGGGAGAUUUUUUCCUCGAGCAA, the nonsense suppression is 0.223.

For CUCUCGGUAGCCAAGUAGGUUUAAGGCGCAAGACUUUAAUUUAUCACUACGAAAUCUUGAGAUCGGGCGUUCGACUCGCCCCCGGGGGAUUUUUUCCUCGAGCAA, the nonsense suppression was 1.19.

With CUCUCGGUAGCCAAGGUGGUUUAAGGCGCAAGACUUUAAUUUAUCACUACGAAAUCUUGAGAUCGGACGUUCGACUCGCCCCCGGGAGAUUUUUUCCUCGAGCAA, the nonsense suppression turned out to be 0.178.

Consider CUCUCGGUAGCCAAGGUGGUUUAAGGCGUAAGACUUUAAUUUAUCACUACGAAAUCUUGAGAUCGGGCGUUCGACUCGCCCCCGGGAGAUUUUUUCCUCGAGCAA, for which the nonsense suppression stood at 1.11.

For CUCUCGGUAGCCAAGGUGGUUAAAGGCGCAAGACUUUAAUUUAUCACUACGAAAUCUUGAGAUCGGGCGUUCGACUCGCCCCCGGGAGAUUUUUUCCUCGAGCAA, the nonsense suppression was found to be 0.872.

With CUCUCGGUAGCCAAGGUGGUUUAAGGCGCAAGAUUUUAAUUUAUCACUACGAAAUCUUGAGAUCGGGCGUUCGACUCGCCCCCGGGAGAUUUUUUCCUCGAGCAA, the nonsense suppression is at most 0.026.

As for CUCUCGGUAGCCAAGUAGGUUUAAGGCGCAAGACUUUAAUUUAUCACUACGAAAUCUUGAGAUCGGGCGUUCGACUCGCCCCCGGGAGAUUUUUUCCUCGAGCAA, the nonsense suppression stood at 0.937.

As for CUCUCGGUAGCCAAGUAGGUUUUAGGCGCAAGACUUUAAUUUAUCACUACGAAAUCUUGAGAUCGGGCGUUCGACUCGCCCCCAGGAGAUUUUUUCCUCGAGCAA, the nonsense suppression is at most 0.026.

As for CUCUCGGUAGCCAAGGUGGUUUAAGGCGCAAGACUUUAAUUUAUCACUACGAAAUCUUGGGAUCGGGCGUUCGACUCGCCCCCGGGAGAUUUUUUCCUCGAGCAA, the nonsense suppression was 0.39.

For the variant CUCUCGGUAGCCAAGUAGGUUUAAGGCGCAAGGCUUUAAUUUAUCACUACGAAAUCUUGAGAUCGGGCGUUCGACUCGCCCCCGGGAGAUUUUUUCCUCGAGCAA, the nonsense suppression was 0.104.
